ChEMBL document CHEMBL2406928, “Discovery of novel insulin-like growth factor-1 receptor inhibitors with unique time-dependent binding kinetics” (ACS Med Chem Lett, 2013)
One block for each compound: values may come before it. Calls of active or inactive are those of the source. No cut-off for these calls is given here.

Tests used:
[1] = target: Insulin-like growth factor 1 receptor (Homo sapiens) (UniProt P08069)
[2] = Aqueous solubility of the compound; assay type: physicochemical; details: buffer
[3] = Cmax in CD1 mouse at 2.5 mg/kg, po; assay type: ADME, organism-based; parameters: dose 2.5 mg/kg, route oral; details: in vivo
[4] = Plasma concentration in CD1 mouse at 2.5 mg/kg, po measured at 24 hrs; assay type: ADME, organism-based; parameters: dose 2.5 mg/kg, route oral
[5] = Oral bioavailability in CD1 mouse at 2.5 mg/kg; assay type: ADME, organism-based; details: plasma
Mus musculus [6] = test: In vivo inhibition of IGF-1R phosphorylation in human GEO cells xenografted in nu/nu CD1 mouse at 2 mg/kg, po measured up to 48 hrs relative to control; assay type: functional
How it was run: (§1)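 Single oral dose of 2 mg/kg to mice bearing GEO colon cancer xenografts (IGF-1R/IGF-II autocrine loop). Phosphorylation of IGF-1R and of IR in tumors followed over time up to 48 h after dosing, expressed as inhibition versus control.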

Mus musculus [7] = test: In vivo inhibition of IR phosphorylation in human GEO cells xenografted in nu/nu CD1 mouse at 2 mg/kg, po measured up to 48 hrs relative to control; assay type: functional
How it was run: as §1

[8] = Tmax in CD1 mouse at 2.5 mg/kg, po; assay type: ADME, organism-based; parameters: dose 2.5 mg/kg, route oral; details: in vivo
GEO = test: (§2) Antitumor activity against human GEO cells xenografted in nu/nu CD1 mouse assessed as tumor growth inhibition administered as intermittent dosing regimen relative to vehicle-treated control; assay type: functional
[9] = Plasma concentration in CD1 mouse at 2.5 mg/kg, po measured at 8 hrs; assay type: ADME, organism-based; parameters: dose 2.5 mg/kg, route oral
[10] = Antitumor activity against human GEO cells xenografted in nu/nu CD1 mouse assessed as tumor growth inhibition at 2 mg/kg, po q7d administered for 14 days measured twice per week relative to vehicle-treated control; details: 336 h, read-out: TGI
[11] = Volume of distribution at steady state in CD1 mouse at 5 mg/kg, iv; assay type: ADME, organism-based; parameters: dose 5 mg/kg, route intravenous; details: in vivo, read-out: Vdss
[12] = Clearance in CD1 mouse at 5 mg/kg, iv; assay type: ADME, organism-based; parameters: dose 5 mg/kg, route intravenous; details: in vivo
[13] = Volume of distribution at steady state in CD1 mouse at 0.5 mg/kg, iv; assay type: ADME, organism-based; parameters: dose 0.5 mg/kg, route intravenous; details: in vivo, read-out: Vdss
[14] = Plasma concentration in CD1 mouse at 5 mg/kg, po measured at 24 hrs; assay type: ADME, organism-based; parameters: dose 5 mg/kg, route oral
[15] = Clearance in CD1 mouse at 0.5 mg/kg, iv; assay type: ADME, organism-based; parameters: dose 0.5 mg/kg, route intravenous; details: in vivo
[16] = Plasma concentration in CD1 mouse at 5 mg/kg, po measured at 8 hrs; assay type: ADME, organism-based; parameters: dose 5 mg/kg, route oral
[17] = as §2; assay type: functional
[18] = Antitumor activity against human GEO cells xenografted in nu/nu CD1 mouse assessed as tumor growth inhibition at 5 mg/kg, po qd administered for 14 days measured twice per week relative to vehicle-treated control; assay type: functional; details: 336 h, read-out: TGI
How it was run: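 GEO human colon cancer xenografts in mice; oral dosing at 5 mg/kg once daily, days 1–14. Tumor volumes expressed as mean percentage of initial volume ± SE; TGI calculated relative to vehicle-treated group.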

[19] = Oral bioavailability in CD1 mouse at 5 mg/kg; assay type: ADME, organism-based; details: plasma
[20] = Cmax in CD1 mouse at 5 mg/kg, po; assay type: ADME, organism-based; parameters: dose 5 mg/kg, route oral; details: in vivo
[21] = Tmax in CD1 mouse at 5 mg/kg, po; assay type: ADME, organism-based; parameters: dose 5 mg/kg, route oral; details: in vivo

Chain of Insulin-like growth factor 1 receptor (Homo sapiens) (P08069 31-736 limits assumed): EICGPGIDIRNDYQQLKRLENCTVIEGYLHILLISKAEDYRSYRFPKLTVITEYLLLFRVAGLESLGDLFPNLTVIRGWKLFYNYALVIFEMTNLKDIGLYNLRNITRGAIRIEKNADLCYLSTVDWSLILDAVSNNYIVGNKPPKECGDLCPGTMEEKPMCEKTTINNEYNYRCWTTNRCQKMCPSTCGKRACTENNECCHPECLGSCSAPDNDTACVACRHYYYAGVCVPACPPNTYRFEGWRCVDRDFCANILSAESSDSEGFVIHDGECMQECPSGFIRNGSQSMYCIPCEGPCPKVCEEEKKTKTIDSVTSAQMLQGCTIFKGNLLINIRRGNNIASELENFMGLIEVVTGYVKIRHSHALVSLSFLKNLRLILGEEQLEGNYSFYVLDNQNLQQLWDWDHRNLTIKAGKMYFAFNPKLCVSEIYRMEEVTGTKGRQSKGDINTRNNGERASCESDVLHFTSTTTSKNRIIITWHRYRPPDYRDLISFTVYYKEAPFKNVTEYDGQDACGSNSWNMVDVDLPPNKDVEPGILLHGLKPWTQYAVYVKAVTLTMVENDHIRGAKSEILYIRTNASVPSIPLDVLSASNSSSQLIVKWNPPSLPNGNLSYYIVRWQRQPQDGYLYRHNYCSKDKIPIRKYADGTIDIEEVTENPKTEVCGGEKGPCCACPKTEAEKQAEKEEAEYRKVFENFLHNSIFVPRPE
Chain of Insulin-like growth factor 1 receptor (Homo sapiens) (P08069 741-1367 limits assumed): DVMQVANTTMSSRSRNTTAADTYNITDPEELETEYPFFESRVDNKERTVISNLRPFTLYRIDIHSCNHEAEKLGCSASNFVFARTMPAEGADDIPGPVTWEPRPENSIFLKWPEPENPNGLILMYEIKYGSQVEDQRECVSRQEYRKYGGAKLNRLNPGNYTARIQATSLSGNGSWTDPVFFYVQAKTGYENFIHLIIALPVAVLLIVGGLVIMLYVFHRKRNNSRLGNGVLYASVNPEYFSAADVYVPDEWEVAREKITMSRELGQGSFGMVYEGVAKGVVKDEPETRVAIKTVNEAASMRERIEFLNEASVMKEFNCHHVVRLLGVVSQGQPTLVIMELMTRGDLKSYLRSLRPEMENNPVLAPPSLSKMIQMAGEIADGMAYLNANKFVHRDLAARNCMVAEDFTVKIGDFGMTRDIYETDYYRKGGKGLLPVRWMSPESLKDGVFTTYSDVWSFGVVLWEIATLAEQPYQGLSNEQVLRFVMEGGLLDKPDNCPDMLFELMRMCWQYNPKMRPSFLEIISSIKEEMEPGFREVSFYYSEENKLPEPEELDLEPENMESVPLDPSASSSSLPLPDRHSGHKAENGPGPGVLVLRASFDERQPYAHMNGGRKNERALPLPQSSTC

- T1/2 [1]: 12 min
Compound: C[C@]1(O)C[C@@H](c2nc(-c3ccc4ccc(-c5ccccc5)nc4c3)c3c(N)nccn32)C1

- solubility [2]: soluble
- Cmax [3]: 2200 nM
- concentration at 24 h [4]: < 30 nM
- bioavailability [5]: 63%
- Tmax [8]: 30 min
- concentration at 8 h [9]: 320 nM
- Vd [11]: 1.5 L/kg
- clearance [12]: 5 mL/min/kg
Compound: CCOc1cc(-c2ccccc2)nc2cc(-c3nc([C@H]4C[C@@](C)(O)C4)n4ccnc(N)c34)ccc12
- inhibition in vivo at 2 mg/kg (Mus musculus [6]): 80%
- inhibition in vivo at 2 mg/kg (Mus musculus [7]): 80%
- TGI (GEO): Active
- inhibition in vivo at 2 mg/kg [10]: 66%

- Vd [13]: 2.4 L/kg
- concentration at 24 h [14]: < 30 nM
- clearance [15]: 17 mL/min/kg
- concentration at 8 h [16]: 280 nM
- bioavailability [19]: 74%
- Cmax [20]: 3200 nM
- Tmax [21]: 30 min
Compound: COc1cc(-c2ccccc2)nc2cc(-c3nc([C@H]4C[C@@](C)(O)C4)n4ccnc(N)c34)ccc12
- TGI [17]: <50%
- inhibition in vivo at 5 mg/kg [18]: 64%
